Test results published in ChEMBL document CHEMBL2407009, “Rotenoids from Boerhaavia diffusa as potential anti-inflammatory agents” (J Nat Prod, 2013).
Values belong to the compound of their own block, whether it stands above or below them.

Key:
[1] = biological target: T1, Prostaglandin G/H synthase 1 (Ovis aries, UniProt P05979); assay: Inhibition of ovine COX1 assessed as PGF2alpha production by reduction of PGH2 with stannous chloride by enzyme immunoassay
T1 sequence (P05979 whole entry): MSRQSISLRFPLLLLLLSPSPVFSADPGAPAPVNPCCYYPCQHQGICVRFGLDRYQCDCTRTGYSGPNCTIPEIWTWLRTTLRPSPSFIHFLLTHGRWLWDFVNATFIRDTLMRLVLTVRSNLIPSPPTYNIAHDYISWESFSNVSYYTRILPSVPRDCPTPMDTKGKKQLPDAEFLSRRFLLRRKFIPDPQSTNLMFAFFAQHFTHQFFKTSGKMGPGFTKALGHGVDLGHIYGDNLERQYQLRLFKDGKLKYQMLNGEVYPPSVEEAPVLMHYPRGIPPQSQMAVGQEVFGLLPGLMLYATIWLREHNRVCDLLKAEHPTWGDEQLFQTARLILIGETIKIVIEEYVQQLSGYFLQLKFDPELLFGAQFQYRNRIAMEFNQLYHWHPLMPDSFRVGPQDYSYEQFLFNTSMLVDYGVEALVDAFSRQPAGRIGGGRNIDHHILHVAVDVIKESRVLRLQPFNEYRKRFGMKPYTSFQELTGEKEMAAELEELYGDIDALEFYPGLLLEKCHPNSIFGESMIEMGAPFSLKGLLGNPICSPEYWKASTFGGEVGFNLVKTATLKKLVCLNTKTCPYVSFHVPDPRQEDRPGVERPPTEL
Procedure, shortened: (§1)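 Ovine COX-1 or COX-2 from screening kit used per manufacturer; arachidonic acid substrate, PGH2 reduced by SnCl2 to PGF2α and read by enzyme immunoassay. DMSO stock solutions. Percent inhibition relative to control incubations; IC50 obtained from concentration−inhibition response curves. Means ± SEM, n = 2−3.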

[2] = biological target: T2, Prostaglandin G/H synthase 2 (Ovis aries, UniProt P79208); assay: Inhibition of ovine COX2 assessed as PGF2alpha production by reduction of PGH2 with stannous chloride by enzyme immunoassay; procedure, shortened: as §1
T2 sequence (P79208 whole entry): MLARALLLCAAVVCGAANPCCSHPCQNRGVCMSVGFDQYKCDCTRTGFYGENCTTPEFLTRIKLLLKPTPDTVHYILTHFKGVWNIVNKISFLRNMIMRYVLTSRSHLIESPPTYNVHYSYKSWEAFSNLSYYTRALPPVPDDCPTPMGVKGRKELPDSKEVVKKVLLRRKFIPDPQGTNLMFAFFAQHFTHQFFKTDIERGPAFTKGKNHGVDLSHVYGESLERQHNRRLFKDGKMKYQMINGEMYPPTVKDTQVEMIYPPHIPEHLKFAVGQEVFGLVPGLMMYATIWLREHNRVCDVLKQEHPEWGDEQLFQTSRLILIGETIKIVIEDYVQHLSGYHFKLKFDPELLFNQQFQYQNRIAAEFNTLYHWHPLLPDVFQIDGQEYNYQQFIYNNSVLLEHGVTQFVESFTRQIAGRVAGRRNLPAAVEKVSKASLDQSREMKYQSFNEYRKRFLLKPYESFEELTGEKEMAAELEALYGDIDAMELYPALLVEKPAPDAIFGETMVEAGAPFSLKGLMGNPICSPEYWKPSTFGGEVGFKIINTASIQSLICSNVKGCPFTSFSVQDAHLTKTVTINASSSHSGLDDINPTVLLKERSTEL

[3] = species: Ovis aries; assay: Selectivity ratio of IC50 for ovine COX1 to IC50 for ovine COX2
Procedure, shortened: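 Ratio of COX-1 IC50 to COX-2 IC50. Both IC50s come from concentration−inhibition curves in the ovine enzyme kit assay, with PGF2α (from SnCl2 reduction of PGH2) measured by enzyme immunoassay.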

[4] = biological target: T3, Prostaglandin G/H synthase 1 (Ovis aries) (UniProt P05979); assay: Inhibition of ovine COX1 assessed as PGF2alpha production by reduction of PGH2 with stannous chloride at 40 uM by enzyme immunoassay relative to control
T3 sequence (whole entry): T1 sequence (P05979 whole entry)
Procedure, shortened: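 Ovine COX inhibitor screening kit run per manufacturer. Enzyme converts arachidonic acid to PGH2, which SnCl2 reduces to PGF2α, quantified by enzyme immunoassay. DMSO stocks; final test concentration 40 μM. Percent inhibition calculated against control incubations. Means ± SEM, n = 2−3.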

[5] = test system: Rattus norvegicus; assay: Antiinflammatory activity in Sprague-Dawley rat assessed as inhibition of carrageenan-induced paw edema at 50 mg/kg, po administered 1 hr before carrageenan challenge measured after 5 hrs relative to control; format: functional
Procedure, shortened: (§2)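 Female Sprague-Dawley rats (160−180 g), fasted overnight, six per group. Samples suspended in freshly prepared 0.5% hydroxypropyl methyl cellulose, given orally; control group received vehicle (normal saline). 1 h after dosing, 100 μL of 1% carrageenan in saline injected subcutaneously into left hind paw. Paw volume read by plethysmometer before and at 3 and 5 h; edema = final minus basal volume. Mean ± SEM, one-way ANOVA with Dunnett's test versus control.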

[6] = test system: Rattus norvegicus; assay: Antiinflammatory activity in Sprague-Dawley rat assessed as inhibition of carrageenan-induced paw edema at 50 mg/kg, po administered 1 hr before carrageenan challenge measured after 3 hrs relative to control; format: functional; procedure, shortened: as §2
[7] = test system: Rattus norvegicus; assay: Antiinflammatory activity in Sprague-Dawley rat assessed as inhibition of carrageenan-induced paw edema at 100 mg/kg, po administered 1 hr before carrageenan challenge measured after 5 hrs relative to control; format: functional; procedure, shortened: as §2
[8] = test system: Rattus norvegicus; assay: Antiinflammatory activity in Sprague-Dawley rat assessed as inhibition of carrageenan-induced paw edema at 100 mg/kg, po administered 1 hr before carrageenan challenge measured after 3 hrs relative to control; format: functional; procedure, shortened: as §2

IC50 [1]: 33.1 µM
IC50 [2]: 31.4 µM
Ratio IC50 [3]: 1.09
Compound: COc1c(O)c(C)c(O)c2c(=O)c3c(oc12)C(OC)Oc1ccccc1-3 (racemic)

IC50 [1]: 25.9 µM
Compound: COc1c(O)c(C)c(O)c2c(=O)c3c(oc12)C(O)Oc1ccccc1-3 (racemic)

IC50 [1]: 21.7 µM
IC50 [2]: 25.5 µM
Ratio IC50 [3]: 0.79
Compound: O=c1c2c(oc3cc(O)cc(O)c13)C(O)Oc1cc(O)ccc1-2 (racemic)

inhibition [4]: 59.4%
Compound: COC1Oc2ccccc2-c2c1oc1cc(O)cc(O)c1c2=O (racemic)

inhibition [4]: 59.9%
Compound: COc1cc(O)c2c(=O)c3c(oc2c1)C(O)Oc1c(O)cccc1-3 (racemic)

inhibition [4]: 47.2%
Compound: COc1cc(O)c2c(c1)O[C@@H]1COc3c(O)cccc3[C@@]1(O)C2=O (relative stereo)

IC50 [1]: 32.9 µM
Compound: COC1Oc2ccccc2-c2c1oc1cc(O)c(C)c(O)c1c2=O (centres undefined) [BOERAVINONE A]

IC50 [1]: 25 µM
Compound: Cc1c(O)cc2oc3c(c(=O)c2c1O)-c1ccccc1OC3O (centres undefined) [BOERAVINONE B]
inhibition in vivo at 50 mg/kg [5]: 56.7%
inhibition in vivo at 50 mg/kg [6]: 48.3%

IC50 [1]: 23.9 µM
Compound: Cc1c(O)cc2oc3c(c(=O)c2c1O)-c1ccc(O)cc1OC3O (centres undefined) [BOERAVINONE E]

Compound: CC(C)Cc1ccc(C(C)C(=O)O)cc1 (centres undefined) [IBUPROFEN]
inhibition in vivo at 50 mg/kg [5]: 43.5%
inhibition in vivo at 100 mg/kg [7]: 50.4%
inhibition in vivo at 50 mg/kg [6]: 35.8%
inhibition in vivo at 100 mg/kg [8]: 42.7%
